An excerpt weighted towards active compounds, which were near 2.5% of everything screened.
GalR3 antag: human GalR3 antagonism. inhibition, % at 3 µM. AID 651719. HEK293 GalR3-CNG cAMP membrane potential fluorescence; galR3 body fused to GalR1 C-terminus. O60755. hit rate 0.44% among 360,000;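 active means inhibition above the screen-wide average plus 3 SD, cut at about 13% in these data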;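 further: forskolin and galanin both at EC90 stimulate the cells; cAMP rise reported by CNG channel membrane potential dye signal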
Target sequence (O60755 1-299 limits assumed): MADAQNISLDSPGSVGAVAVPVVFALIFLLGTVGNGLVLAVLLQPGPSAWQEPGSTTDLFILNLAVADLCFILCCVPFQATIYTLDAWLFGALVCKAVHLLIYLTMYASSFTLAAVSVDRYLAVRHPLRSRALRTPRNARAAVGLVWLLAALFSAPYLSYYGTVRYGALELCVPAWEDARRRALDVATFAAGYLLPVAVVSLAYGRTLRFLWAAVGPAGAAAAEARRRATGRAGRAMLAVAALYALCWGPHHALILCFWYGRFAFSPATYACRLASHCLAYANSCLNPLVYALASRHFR
NR2E3 ag-1: NR2E3 (human) agonism | Q9Y5X4 | GST-NR2E3/biotin-RetCOR TR-FRET, 1536-well | inhibition of corepressor binding, % at 4.78 µM | hit rate 0.12% among 320,000 | AID 2300;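 active means percent inhibition above the cutoff of mean plus 3 SD of all tested compounds, set per screening campaign, cut at about 20% in these data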
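Format: 1536-well format; test system: GST-NR2E3 and biotin-RetCOR proteins; read-out basis: percent inhibition of TR-FRET ratio; timing: 5 h incubation at 4 °C; detection: time-resolved FRET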
NR2E3 ag-2: human photoreceptor-specific nuclear receptor agonism. Q9Y5X4. CHO-S Gal4-NCOR/VP16-NR2E3 two-hybrid, luciferase. inhibition of corepressor binding, % at 3.98 µM. hit rate 0.35% among 360,000;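 active means inhibition above the mean of all tested compounds plus 3 SD, cut at about 70% in these data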;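 further: higher means lower luciferase signal from less NR2E3 corepressor binding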
MsrA act: bovine methionine sulfoxide reductase A activation; purified bovine MsrA, absorbance read-out; activation, % at 10.6 µM; AID 602163; hit rate 0.3% among 360,000; in the data active means activation above about 7.5%
NadD inh: inhibitors of Staphylococcus aureus NadD. purified NadD enzyme, colorimetric absorbance read-out. inhibition, % at 20 µM. hit rate 0.78% among 360,000. AID 602399; in the data active means inhibition above about 26%
MsrA inh: bovine MsrA inhibition | purified bovine MsrA, absorbance read-out | hit rate 0.75% among 360,000 | inhibition, % at 15.5 µM | AID 651718
MsrA inh confirm: bovine MsrA inhibition, confirmed; shares compounds with MsrA inh; purified bovine MsrA, absorbance read-out; inhibition, % at 15.5 µM; hit rate 41% among 2,300; AID 651822;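 further: coupled to thioredoxin reductase with NADPH and selenocystamine and DMSO as substrate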
GalR3 antag conf: confirmation of human galanin receptor 3 antagonists; shares compounds with GalR3 antag; HEK293 GalR3 CNG cAMP biosensor, membrane potential fluorescence; galR3 fused to GalR1 carboxy tail; challenged with forskolin and galanin at EC90; hit rate 59% among 1,600; inhibition, % at 3 µM;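 active means inhibition above the primary screen's cutoff, the mean inhibition of all screened compounds plus 3 SD, cut at about 13% in these data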
HEK-CNG parental: parental cell agonism counter-screen for GalR3 antagonists; activation, % at 3 µM; hit rate 10% among 1,600; shares compounds with GalR3 antag; HEK293-CNG parental cells, cAMP membrane potential fluorescence; normalised: DMSO wells 0%, forskolin wells 100%; in the data active means activation above about 1.3%
Large screens that a line does not name were inactive (follow-up assays come after a bar, where shown); ! = repeats disagree. Unless noted, no stated cut-off is given here; in the data, active means inhibition above about 4.5%; inactive means the rest.

C[n+]1c(-c2ccccc2)c2cc(N)ccc2c2ccc(N)cc21	MsrA inh 43.5 | MsrA inh confirm 34.4
COc1cc2c(cc1O)C[C@H]1c3c(cc(O)c(OC)c3-2)CCN1C	MsrA inh 21.1 | MsrA inh confirm 9.2
COc1ccc(CNCCc2c(C)[nH]c3ccc(OC(F)(F)F)cc23)c(OC)c1	GalR3 antag 24.2 | GalR3 antag conf 90.4 | HEK-CNG parental inactive
O=c1[nH]c(=O)n(Cc2ccccc2)c(O)c1C=Nc1ccc(CN2CCOCC2)cc1	none
c1ccc(Cc2cnc(N3CCNCC3)nc2)cc1	none (no result: NR2E3 ag-1, NR2E3 ag-2, MsrA act, NadD inh)
COC(=O)C1=C(c2ccc(OCc3ccccc3)cc2)C[C@@H]2CC[C@H]1N2C(=O)NCc1cccc(C(F)(F)F)c1	none
Cc1ccsc1CNCCc1ccccc1F	none
Cc1ccc(OP(=O)(NC(C)c2ccccc2)Oc2ccc(C)cc2)cc1 (centres undefined)	none
CCCCNS(=O)(=O)c1ccc(OCC(=O)N2CCN(Cc3ccc4c(c3)OCO4)CC2)cc1	GalR3 antag 14.0 | GalR3 antag conf 17.0 | HEK-CNG parental inactive
CCc1ccc(CN2CCN(Cc3ccc(SC)cc3)CC2)cc1	GalR3 antag 50.0 | GalR3 antag conf 59.7 | HEK-CNG parental 1.4
C=CCn1c(O)c(C(C)=Nc2cccc(C(=O)O)c2)c(=O)[nH]c1=O	none
CCCCN1C(=O)/C(=C/c2ccc(N(C)C)cc2)C(=O)N(Cc2ccco2)C1=O	NadD inh 34.4, MsrA inh 5.3 | MsrA inh confirm 5.5
COc1ccc2c(C)c(CC(=O)N3C[C@H]4C[C@@H](C3)c3cccc(=O)n3C4)c(=O)oc2c1C	GalR3 antag 19.9, MsrA inh 4.9 | MsrA inh confirm inactive | GalR3 antag conf inactive | HEK-CNG parental inactive
CCC1(CCCC(=O)c2ccc(F)cc2)C(=O)NC(=S)NC1=O	none
O=C1NC(=O)N(c2cccc(Br)c2)C(=O)/C1=C/c1ccsc1	none
COc1cc(C(=O)NN=Cc2ccc(N(CCCl)CCCl)cc2)cc(OC)c1OC	MsrA inh 5.2 (no result: NR2E3 ag-1) | MsrA inh confirm inactive
CC1(C)Cc2c(sc3c2C(=O)NC(c2cccnc2)N3)CO1 (centres undefined)	none
CC1OC(OC2C=C3CCC4C(CCC5(C)C(c6ccc(=O)oc6)CCC45O)C3(C)CC2)C(O)C(OC2OC(CO)C(O)C(O)C2O)C1O (centres undefined)	GalR3 antag 13.9 (no result: NR2E3 ag-1) | GalR3 antag conf 38.9 | HEK-CNG parental 4.1
CCOC(=O)c1c(-n2c(C)cc(C=C3C(=O)NC(=O)NC3=O)c2C)sc2c1CCCC2	none
CC(=O)Nc1ccc(N=Cc2c(O)n(Cc3ccco3)c(=O)[nH]c2=O)cc1	MsrA inh 5.2 | MsrA inh confirm 6.0
CCCCCN1C(=O)c2cc(OC)ccc2[C@@]2(C(=O)OCC)Cc3cc(Cl)ccc3[C@@H]12	GalR3 antag 35.6 (no result: NR2E3 ag-1) | GalR3 antag conf 52.0 | HEK-CNG parental 2.6
COc1ccc(N=Nc2c(O)[nH]c(=S)[nH]c2=O)cc1	none
CC12CCC3C(CCC4(O)CC(O)CCC34C=O)C1(O)CCC2C1=CC(=O)OC1 (centres undefined)	GalR3 antag 17.8 (no result: NR2E3 ag-1) | GalR3 antag conf 46.7 | HEK-CNG parental 4.2
O=C1NC(=O)N(Cc2cccs2)C(=O)/C1=C/c1ccc(N2CCOCC2)cc1	MsrA inh 4.7 | MsrA inh confirm inactive
COc1cccc(C(=O)C2CCCN(Cc3ccc4nonc4c3)C2)c1 (centres undefined)	none
O=C(Nc1ccccc1OC(=O)N1CCOCC1)N1CCOCC1	none
CCN(CC)c1ccc(/C=C2\C(=O)NC(=O)N(Cc3ccco3)C2=O)cc1	none
CC(=O)N1N=C(c2cccnc2)CC1c1ccccc1O (centres undefined)	none
CSc1nc(N)c(N=Nc2ccc([As](=O)(O)O)cc2)c(=O)[nH]1	MsrA inh 81.8 | MsrA inh confirm 85.7
CN(C)c1ccc(C=C2C(=O)NC(=S)NC2=O)cc1[N+](=O)[O-]	MsrA inh 7.3 | MsrA inh confirm inactive
CCCCC(=O)N/N=C/c1c(O)n(Cc2ccco2)c(=O)[nH]c1=O	none
CCn1c(C)c(C(=O)O)c2cc(OC)ccc21	GalR3 antag 13.2 | GalR3 antag conf inactive | HEK-CNG parental inactive
Nc1ccc2ccc3cccc[n+]3c2c1	none
CCC(c1nnnn1-c1ccc2c(c1)OCCO2)N1CCC(n2c(=O)[nH]c3ccccc32)CC1 (centres undefined)	none (no result: NR2E3 ag-1)
O=c1[nH]c(=S)n(-c2ccccc2)c(O)c1C=NCCN1CCNCC1	MsrA inh 5.4 (no result: NR2E3 ag-1) | MsrA inh confirm inactive
COC(=O)[C@@H]1[C@@H](C(=O)OC)C2(c3ccccc3-c3ccccc32)N(c2ccc(Cl)cc2)N1C#N	none
COc1ccc(-c2cc(=NCCCCCC(=O)O)c3cc(C)ccc3o2)cc1	MsrA inh 6.3 (no result: NR2E3 ag-1) | MsrA inh confirm 7.0!
C=CCn1c(O)c(C(C)=Nc2cccc(C(F)(F)F)c2)c(=O)[nH]c1=O	none
C=CCn1c(O)c(C(CC)=Nc2cccc(C(=O)O)c2)c(=O)[nH]c1=O	GalR3 antag 15.3 | GalR3 antag conf inactive | HEK-CNG parental inactive
COC1=CC(=O)[C@]2(C=C1OC)OC[C@@H]1Oc3c(ccc4c3C=CC(C)(C)O4)C(=O)[C@@H]12	GalR3 antag 41.4 (no result: NR2E3 ag-1, NR2E3 ag-2, MsrA act, NadD inh) | GalR3 antag conf 97.9 | HEK-CNG parental inactive
CCC(=NCCC(c1ccccc1)c1ccccc1)c1c(O)[nH]c(=O)[nH]c1=O	GalR3 antag 26.2 | GalR3 antag conf 37.7 | HEK-CNG parental inactive
CC(C)(C)NCC(O)c1cc(Cl)c(N)c(Cl)c1 (centres undefined)	GalR3 antag 23.8 | GalR3 antag conf 30.6 | HEK-CNG parental 5.3
CCC(C)C(=O)N[C@@H](c1ccccc1)[C@@H](O)C(=O)O[C@H]1C[C@@]2(O)[C@@H](OC(=O)c3ccccc3)C3[C@](C)(C(=O)[C@H](OC(C)=O)C(=C1C)C2(C)C)[C@@H](O)C[C@H]1OC[C@@]31OC(C)=O (some centres undefined)	none
CCC(C)NC(=O)c1c(N)n(Cc2ccc3c(c2)OCO3)c2nc3ccccc3nc12 (centres undefined)	none
